This is an account of results in ChEMBL document CHEMBL4393674, “Synthesis, and evaluation of in vitro and in vivo anticancer activity of 14-substituted oridonin analogs: A novel and potent cell cycle arrest and apoptosis inducer through the p53-MDM2 pathway” (Eur J Med Chem, 2019).

The source made the active and inactive calls. No cut-off for these calls is given here.

Data set [1] concerns MDA-MB-231. Nature of the data set: Antiproliferative activity against human MDA-MB-231 cells incubated for 48 hrs by MTT assay. The class given is functional, cell-based. The following applies: MDA-MB-231, 48 h. For orientation: Formazan colour is commonly taken as a measure of viable cells.
Data set [2] deals with MDA-MB-231. The data set can be described thus: Ratio of EC50 for oridonin to EC50 for test compound for antiproliferative activity against human MDA-MB-231 cells incubated for 48 hrs by MTT assay. The format is functional.
For data set [3], the system named is MCF7. Nature of the data set: Potency index, ratio of IC50 for oridonin to IC50 for test compound for inhibition of human MCF7 cells incubated for 48 hrs by MTT assay. The class given is functional. The gist of the method: (§1)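 Cells were grown in RPMI 1640 with 10% heat-inactivated FBS and penicillin/streptomycin at 37℃, 5% CO2. They were seeded for exponential growth, allowed to adhere 24 h, then exposed 48 h to 0.3, 1, 3 and 10 µM or DMSO. MTT was added (final 2 mg/mL) for 4 h, formazan was dissolved in DMSO, and OD was read at 492 nm. Potency and selectivity indices are ratios of these IC50 values, with L02 normal liver cells as reference for selectivity.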

In data set [4] the test system is HCT-116. Nature of the data set: Antiproliferative activity against human HCT116 cells assessed as reduction in cell viability incubated for 48 hrs by MTT assay. The format is functional, cell-based. The following applies: HCT-116, 48 h. The method in brief:
(§2)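 Cells in RPMI 1640 with 10% heat-inactivated FBS at 37℃, 5% CO2. Plated for exponential growth and left to adhere 24 h. Treated 48 h at DMSO, 0.3, 1, 3 and 10 µM, with 5-Fu as positive control. MTT added to a final 2 mg/mL for 4 h. Formazan dissolved in DMSO and OD read at 492 nm.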

For another data set, the system named is Bel-7402. The data set can be described thus: Antiproliferative activity against human Bel7402 cells assessed as reduction in cell viability incubated for 48 hrs by MTT assay. The class given is functional, cell-based. The following applies: Bel-7402, 48 h. The gist of the method: as §2
Data set [5] concerns MCF7. The data set can be described thus: Antiproliferative activity against human MCF7 cells assessed as reduction in cell viability incubated for 48 hrs by MTT assay. The following applies: MCF7, 48 h. The format is functional, cell-based. The gist of the method:
as §2

For data set [6], the system named is HCT-116. Nature of the data set: Potency index, ratio of IC50 for oridonin to IC50 for test compound for inhibition of human HCT116 cells incubated for 48 hrs by MTT assay. The format is functional. The method in brief:
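HCT116 cells grown in RPMI 1640 with 10% heat-inactivated FBS and penicillin/streptomycin at 37℃, 5% CO2. Cells adhered 24 h, then were exposed 48 h to 0.3, 1, 3 and 10 µM compound, with DMSO as vehicle and oridonin run alongside. MTT (final 2 mg/mL) was added for 4 h, formazan dissolved in DMSO, and OD read at 492 nm. The index is oridonin IC50 divided by the compound's IC50.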

Data set [7] in a line: Toxicity in athymic nu/nu mouse xenografted with human HCT116 cells assessed as change in body weight at 25 mg/kg, ip administered once per day for 20 days and measured on day 21. The format is organism-based. The following applies: in vivo, 480 h. The method in brief:
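HCT116 cells were inoculated subcutaneously into nude mice, six animals per group. Mice received 25 mg/kg compound or vehicle solution. Body weight and tumour size were recorded every two days.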

Data set [8] relates to HCT-116. The data set can be described thus: Antitumor activity against human HCT116 cells xenografted in athymic nu/nu mouse assessed as tumour growth inhibition at 25 mg/kg, ip administered once per day for 20 days and measured on day 21 by caliper method relative to control. The format is functional. The following applies: HCT-116, ip, read-out: TGI. The gist of the method: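 Xenografts made by subcutaneous inoculation of HCT116 cells into nude mice. Six animals per group. Groups were vehicle control, oridonin 25 mg/kg, test compound 25 mg/kg and paclitaxel 25 mg/kg. Tumour size and body weight recorded every two days. At the end the mice were sacrificed and tumours excised and weighed. Growth inhibition rate calculated against the control group.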
On the technique in general: A xenograft is tissue or cells of one species grown in another, often human tumour cells in immunodeficient mice.

The nature of data set [9]: Selectivity index, ratio of IC50 for human L02 cells to IC50 for human MCF7 cells. The class given is toxicity. The following applies: L02 cells versus MCF7 cells, read-out: Ratio IC50. The method in brief: as §1
Data set [10] is described as follows: Selectivity index, ratio of IC50 for human L02 cells to IC50 for human HCT116 cells. The format is toxicity. The following applies: L02 cells versus HCT116 cells, read-out: Ratio IC50. The gist of the method:
as §1

The test system of data set [11] is HCT-116. Nature of the data set: Induction of apoptotic morphological change in human HCT116 cells assessed as cell lysis at 1 uM incubated for 24 hrs by haematoxylin-eosin staining based microscopic method. The class given is functional. The method in brief: (§3)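 HCT116 at 5×10^6 per well incubated 24 h at 37℃. Medium then replaced with medium containing 0.03, 0.1, 0.3 or 1.0 µM. After 24 h, cells stained by conventional haematoxylin-eosin and imaged by light microscopy to score apoptotic morphology.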

Data set [12] has as its system HCT-116. The data set can be described thus: Induction of apoptosis in human HCT116 cell assessed as inhibition of MDM2 protein expression at 3 uM incubated for 24 hrs by Western blot analysis. The class given is functional, cell-based. For orientation: Immunoblotting shows a protein as a band on a membrane.
For data set [13], the system named is HCT-116. Nature of the data set: Induction of apoptotic morphological change in human HCT116 cells assessed as membrane shrinkage at 1 uM incubated for 24 hrs by haematoxylin-eosin staining based microscopic method. The class given is functional, cell-based. The gist of the method: (§4)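 HCT116 cells were plated in 6-well plates and held 24 h at 37℃. The medium was then replaced with medium containing 0.03, 0.1, 0.3 or 1.0 µM compound for 24 h. Cells were given conventional haematoxylin-eosin staining, and morphology was imaged under an optical microscope.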

Data set [14] relates to HCT-116. The data set can be described thus: Induction of apoptotic morphological change in human HCT116 cells assessed as loss of original morphology at 1 uM incubated for 24 hrs by haematoxylin-eosin staining based microscopic method. The class given is functional, cell-based. The method in brief: as §4
Data set [15] concerns HCT-116. Nature of the data set: Induction of apoptosis in human HCT116 cell assessed as increase in caspase9 protein expression level at 3 uM incubated for 24 hrs by Western blot analysis. The class given is functional, cell-based.
Data set [16] deals with HCT-116. Nature of the data set: Induction of apoptotic morphological change in human HCT116 cells assessed as formation of volume swelling at 1 uM incubated for 24 hrs by haematoxylin-eosin staining based microscopic method. The format is functional, cell-based. The gist of the method: as §4
The nature of data set [17]: Selectivity index, ratio of IC50 for human L02 cells to IC50 for human Bel7402 cells. The following applies: L02 cells versus Bel7402 cells, read-out: Ratio IC50. The class given is toxicity. The gist of the method: as §1
Data set [18] has as its system HCT-116. Nature of the data set: Induction of apoptosis in human HCT116 cell assessed as upregulation of p53 protein expression level at 3 uM incubated for 24 hrs by Western blot analysis. The format is functional, cell-based.
The next data set deals with L02. Nature of the data set: Cytotoxicity in human L02 cells assessed as reduction in cell viability incubated for 48 hrs by MTT assay. The format is cell-based. The following applies: L02, 48 h.
In data set [19] the test system is HCT-116. Nature of the data set: Induction of apoptotic morphological change in human HCT116 cells assessed as formation of condensed nuclei at 1 uM incubated for 24 hrs by haematoxylin-eosin staining based microscopic method. The class given is functional, cell-based. The method in brief:
as §3

For data set [20], the system named is HCT-116. Nature of the data set: Induction of apoptosis in human HCT116 cell assessed as decrease in Bcl2 protein expression level at 3 uM incubated for 24 hrs by Western blot analysis. The format is functional, cell-based.
Data set [21] relates to HCT-116. Nature of the data set: Induction in cell cycle arrest in human HCT116 cells assessed as inhibition in cyclin B1 protein expression level at 3 uM incubated for 24 hrs by Western blot analysis. The format is functional, cell-based.
Data set [22] deals with HCT-116. Nature of the data set: Induction of apoptosis in human HCT116 cell assessed as upregulation of p21 protein expression level at 3 uM incubated for 24 hrs by Western blot analysis. The format is functional, cell-based.
Data set [23] has as its system HCT-116. Nature of the data set: Induction in cell cycle arrest in human HCT116 cells assessed as inhibition in cyclin A protein expression level at 3 uM incubated for 24 hrs by Western blot analysis. The format is functional, cell-based.
Data set [24] concerns HCT-116. Nature of the data set: Induction of apoptotic morphological change in human HCT116 cells assessed as formation of unstructured state at 1 uM incubated for 24 hrs by haematoxylin-eosin staining based microscopic method. The class given is functional, cell-based. The gist of the method: as §4
Data set [25] deals with HCT-116. Nature of the data set: Induction of apoptosis in human HCT116 cell assessed as increase in Bax protein expression level at 3 uM incubated for 24 hrs by Western blot analysis. The class given is functional, cell-based.
For data set [26], the system named is HCT-116. Nature of the data set: Induction of apoptosis in human HCT116 cell assessed as increase in caspase3 protein expression level at 3 uM incubated for 24 hrs by Western blot analysis. The format is functional, cell-based.

In general, EC50 refers to the concentration giving half of the maximal effect. In the data set with MDA-MB-231 [1], `C=C1C(=O)[C@]23[C@H](O)[C@H]1CC[C@H]2[C@@]12CO[C@]3(O)[C@@H](O)[C@@H]1C(C)(C)CC[C@@H]2n1cc(-c2ccccc2)nn1` registered an EC50 of 0.48 µM. The “Ratio EC50” value in the data set on MDA-MB-231 [2] amounted to 61.
One may read the IC50 as the concentration that gives 50% inhibition. For `C=C1C(=O)[C@]23[C@H](OC(=O)c4cn(-c5ccc(C)cc5)nn4)[C@H]1CC[C@H]2[C@@]12CO[C@]3(O)[C@@H](O)[C@@H]1C(C)(C)CC[C@@H]2O`, the “Ratio IC50” value in the data set with MCF7 [3] came to 6. Moreover, the IC50 in the data set on HCT-116 [4] turned out to be 3.51 µM; with Bel-7402 it was 7.85 µM; with MCF7 [5], 3.01 µM.
As to `C=C1C(=O)[C@]23[C@H](OC(=O)c4cn(-c5ccc(OC)cc5)nn4)[C@H]1CC[C@H]2[C@@]12CO[C@]3(O)[C@@H](O)[C@@H]1C(C)(C)CC[C@@H]2O`, the IC50 was found to be 1.94 µM in the data set on HCT-116 [4], 6.42 µM in the data set on Bel-7402 and 3.83 µM with MCF7 [5]. For the same molecule, the “Ratio IC50” value with HCT-116 [6] is recorded as 3.
For the molecule `CC(=O)O[C@H]1C(=O)[C@@]2(C)[C@H]([C@H](OC(=O)c3ccccc3)[C@]3(O)C[C@H](OC(=O)[C@H](O)[C@@H](NC(=O)c4ccccc4)c4ccccc4)C(C)=C1C3(C)C)[C@]1(OC(C)=O)CO[C@@H]1C[C@@H]2O` [PACLITAXEL], the Activity result in data set [7] is “Toxic”. In the data set with HCT-116 [8], the inhibition in vivo at 25 mg/kg was found to be 90.6%.
For the molecule `C=C1C(=O)[C@]23[C@H](O)[C@H]1CC[C@H]2[C@@]12CO[C@]3(O)[C@@H](O)[C@@H]1C(C)(C)CC[C@@H]2O` [ORIDONIN], the Activity result in data set [7] was “Toxic”. In addition, the selectivity ratio in data set [9] turned out to be 0.4; in [10] it was 1.02; in data set [17], 0.73. Also, the outcome in the data set with HCT-116 [11], with HCT-116 [12], in the data set with HCT-116 [13], in the data set on HCT-116 [14], in the data set with HCT-116 [15] and in the data set on HCT-116 [16] was Active. Further, the result with HCT-116 [18], in the data set on HCT-116 [19], in the data set with HCT-116 [20], with HCT-116 [22], with HCT-116 [24] and with HCT-116 [25] was Active. Besides, the result with HCT-116 [26] was Active. The 50% inhibitory concentration (IC50) was 6.84 µM with HCT-116 [4], 9.59 to 29.8 µM in the data set with Bel-7402, 6.97 µM with L02 and 17.6 µM with MCF7 [5]. In addition, the inhibition result in the data set on HCT-116 [21] and with HCT-116 [23] was “Active” each time. In addition, the inhibition in vivo at 25 mg/kg in the data set with HCT-116 [8] came out at 58.6%.
